Experimental data from ChEMBL document CHEMBL1140747, “Discovery of potent and selective dipeptidyl peptidase IV inhibitors derived from beta-aminoamides bearing subsituted triazolopiperazines” (J Med Chem, 2008).

What was measured:
[1] = molecular target: Dipeptidyl peptidase 4 (Homo sapiens, UniProt P27487)
[2] = molecular target: Dipeptidyl peptidase 2 (Homo sapiens, UniProt Q9UHL4); assay: Inhibition of QPP
[3] = molecular target: Dipeptidyl peptidase 8 (Homo sapiens, UniProt Q6V1X1); assay: Inhibition of DPP8
[4] = molecular target: Dipeptidyl peptidase 9 (Homo sapiens, UniProt Q86TI2); assay: Inhibition of DPP9
[5] = Plasma clearance in rat at 1 mg/kg, iv and 2 mg/kg, po; format: ADME, organism-based
[6] = Half life in rat at 1 mg/kg, iv and 2 mg/kg, po; format: ADME, organism-based; settings: in vivo
[7] = (§1) Oral bioavailability in rat at 2 mg/kg; format: ADME, organism-based; settings: in vivo
[8] = molecular target: Xaa-Pro aminopeptidase 1 (Homo sapiens, UniProt Q9NQW7); assay: Inhibition of amino peptidase P
[9] = molecular target: T1, Xaa-Pro dipeptidase (Homo sapiens, UniProt P12955); assay: Inhibition of prolidase
T1 sequence (P12955 whole entry): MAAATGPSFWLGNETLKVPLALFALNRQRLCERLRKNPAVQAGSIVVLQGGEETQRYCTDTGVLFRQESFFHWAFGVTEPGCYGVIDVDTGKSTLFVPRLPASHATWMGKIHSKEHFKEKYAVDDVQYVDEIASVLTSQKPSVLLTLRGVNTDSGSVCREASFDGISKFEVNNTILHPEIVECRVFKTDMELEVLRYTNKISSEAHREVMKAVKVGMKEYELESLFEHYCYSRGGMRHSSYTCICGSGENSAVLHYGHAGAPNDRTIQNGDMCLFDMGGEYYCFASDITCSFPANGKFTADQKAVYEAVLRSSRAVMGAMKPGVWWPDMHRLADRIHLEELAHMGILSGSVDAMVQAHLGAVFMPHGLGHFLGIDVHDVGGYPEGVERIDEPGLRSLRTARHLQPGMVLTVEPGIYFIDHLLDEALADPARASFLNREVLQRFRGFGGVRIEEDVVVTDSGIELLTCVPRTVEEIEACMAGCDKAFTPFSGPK

[10] = molecular target: T2, Prolyl endopeptidase FAP (Homo sapiens, UniProt Q12884); assay: Inhibition of FAP
T2 sequence (Q12884 whole entry): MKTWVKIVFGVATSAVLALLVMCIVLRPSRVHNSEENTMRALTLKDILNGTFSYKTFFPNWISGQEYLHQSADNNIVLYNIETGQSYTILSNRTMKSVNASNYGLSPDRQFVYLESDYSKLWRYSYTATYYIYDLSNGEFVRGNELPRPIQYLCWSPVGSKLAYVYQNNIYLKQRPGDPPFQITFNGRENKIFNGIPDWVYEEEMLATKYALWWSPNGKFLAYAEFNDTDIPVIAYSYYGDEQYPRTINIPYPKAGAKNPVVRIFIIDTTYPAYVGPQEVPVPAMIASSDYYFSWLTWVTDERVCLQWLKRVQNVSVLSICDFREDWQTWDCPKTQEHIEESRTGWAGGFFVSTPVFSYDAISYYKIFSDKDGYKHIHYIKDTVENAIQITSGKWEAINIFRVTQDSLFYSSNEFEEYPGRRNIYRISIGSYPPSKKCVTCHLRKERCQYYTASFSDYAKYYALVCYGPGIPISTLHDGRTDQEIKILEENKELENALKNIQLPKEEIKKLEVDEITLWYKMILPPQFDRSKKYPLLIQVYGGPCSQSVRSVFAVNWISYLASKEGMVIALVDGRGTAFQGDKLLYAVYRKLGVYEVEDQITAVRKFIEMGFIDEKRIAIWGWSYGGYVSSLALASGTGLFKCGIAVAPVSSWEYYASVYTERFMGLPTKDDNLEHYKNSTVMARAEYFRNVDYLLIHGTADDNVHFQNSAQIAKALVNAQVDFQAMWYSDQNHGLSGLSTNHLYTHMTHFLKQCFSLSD

[11] = Cmax in rat at 2 mg/kg, po; format: ADME, organism-based; parameters: dose 2 mg/kg, route oral; settings: in vivo
[12] = system: Rattus norvegicus; assay: as §1; format: ADME, organism-based; settings: in vivo
[13] = Plasma clearance in dog at 1 mg/kg, iv and 2 mg/kg, po; format: ADME, organism-based, Canis lupus familiaris
[14] = Plasma clearance in monkey at 1 mg/kg, iv and 2 mg/kg, po; format: ADME, organism-based, Macaca mulatta; settings: rhesus monkey
[15] = Half life in dog at 1 mg/kg, iv and 2 mg/kg, po; format: ADME, organism-based, Canis lupus familiaris; settings: in vivo
[16] = Half life in monkey at 1 mg/kg, iv and 2 mg/kg, po; format: ADME, organism-based, Macaca mulatta; settings: rhesus monkey, in vivo
[17] = Cmax in dog at 2 mg/kg, po; format: ADME, organism-based, Canis lupus familiaris; parameters: dose 2 mg/kg, route oral; settings: in vivo
[18] = Cmax in monkey at 2 mg/kg, po; format: ADME, organism-based, Macaca mulatta; parameters: dose 2 mg/kg, route oral; settings: rhesus monkey, in vivo
[19] = Oral bioavailability in dog at 2 mg/kg; format: ADME, organism-based, Canis lupus familiaris; settings: in vivo
[20] = Oral bioavailability in monkey at 2 mg/kg; format: ADME, organism-based, Macaca mulatta; settings: rhesus monkey, in vivo
[21] = system: Mus musculus; assay: Reduction of dextrose induced blood glucose excursion in mouse at 0.1 mg/kg; format: functional; parameters: scale not given: the % may be the effect or the level left
In short: (§2)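 Lean mice received a single oral dose of the compound 60 min before an oral dextrose challenge (5 g/kg) in an oral glucose tolerance test. The read-out was the reduction of the dextrose-induced blood glucose excursion. Data are mean ± SEM, n = 7 per group.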

[22] = system: Mus musculus; assay: Reduction of dextrose induced blood glucose excursion in mouse at 1 mg/kg; format: functional; parameters: scale not given: the % may be the effect or the level left
In short: as §2

[23] = system: Plasma; assay: Drug level in mouse plasma at 1 mg/kg; format: ADME, organism-based; parameters: dose 1 mg/kg; settings: in vivo
In short: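 Lean mice, oral OGTT: single oral dose given 60 min before an oral dextrose challenge (5 g/kg). Plasma was sampled 20 min after dextrose for compound concentration, alongside plasma DPP-4 activity and active GLP-1. Values are mean ± SEM, n = 7 per group.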

[24] = molecular target: Dipeptidyl peptidase 4 (Mus musculus, UniProt P28843); assay: Inhibition of mouse DPP4
[25] = Oral bioavailability in Zucker fa/fa rat; format: ADME, organism-based; settings: in vivo
[26] = Oral bioavailability in mouse; format: ADME, organism-based; settings: in vivo

Chain of Dipeptidyl peptidase 9 (Q86TI2 whole entry): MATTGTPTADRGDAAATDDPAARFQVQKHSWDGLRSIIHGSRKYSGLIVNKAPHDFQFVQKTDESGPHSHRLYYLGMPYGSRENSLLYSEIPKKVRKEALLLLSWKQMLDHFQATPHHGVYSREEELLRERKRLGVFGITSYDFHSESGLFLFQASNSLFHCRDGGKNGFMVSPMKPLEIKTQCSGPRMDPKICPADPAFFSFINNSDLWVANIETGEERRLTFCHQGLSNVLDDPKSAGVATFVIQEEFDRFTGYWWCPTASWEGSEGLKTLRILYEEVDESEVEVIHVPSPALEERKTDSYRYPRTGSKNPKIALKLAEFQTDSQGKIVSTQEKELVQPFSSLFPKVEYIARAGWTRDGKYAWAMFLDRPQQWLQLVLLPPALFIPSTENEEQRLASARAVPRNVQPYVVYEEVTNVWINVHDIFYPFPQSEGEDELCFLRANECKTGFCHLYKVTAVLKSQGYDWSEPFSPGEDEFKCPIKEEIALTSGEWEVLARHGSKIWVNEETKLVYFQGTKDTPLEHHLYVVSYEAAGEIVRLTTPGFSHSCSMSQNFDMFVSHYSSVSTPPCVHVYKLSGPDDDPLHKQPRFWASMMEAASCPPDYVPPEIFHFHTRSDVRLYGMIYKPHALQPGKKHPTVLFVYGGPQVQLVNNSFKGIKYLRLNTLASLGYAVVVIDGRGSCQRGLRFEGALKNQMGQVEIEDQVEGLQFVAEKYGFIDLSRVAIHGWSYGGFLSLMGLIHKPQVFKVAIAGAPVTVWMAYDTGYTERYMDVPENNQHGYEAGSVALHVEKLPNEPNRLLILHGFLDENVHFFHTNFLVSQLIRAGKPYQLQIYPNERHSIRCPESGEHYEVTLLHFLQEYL
Chain of Dipeptidyl peptidase 8 (Q6V1X1 whole entry): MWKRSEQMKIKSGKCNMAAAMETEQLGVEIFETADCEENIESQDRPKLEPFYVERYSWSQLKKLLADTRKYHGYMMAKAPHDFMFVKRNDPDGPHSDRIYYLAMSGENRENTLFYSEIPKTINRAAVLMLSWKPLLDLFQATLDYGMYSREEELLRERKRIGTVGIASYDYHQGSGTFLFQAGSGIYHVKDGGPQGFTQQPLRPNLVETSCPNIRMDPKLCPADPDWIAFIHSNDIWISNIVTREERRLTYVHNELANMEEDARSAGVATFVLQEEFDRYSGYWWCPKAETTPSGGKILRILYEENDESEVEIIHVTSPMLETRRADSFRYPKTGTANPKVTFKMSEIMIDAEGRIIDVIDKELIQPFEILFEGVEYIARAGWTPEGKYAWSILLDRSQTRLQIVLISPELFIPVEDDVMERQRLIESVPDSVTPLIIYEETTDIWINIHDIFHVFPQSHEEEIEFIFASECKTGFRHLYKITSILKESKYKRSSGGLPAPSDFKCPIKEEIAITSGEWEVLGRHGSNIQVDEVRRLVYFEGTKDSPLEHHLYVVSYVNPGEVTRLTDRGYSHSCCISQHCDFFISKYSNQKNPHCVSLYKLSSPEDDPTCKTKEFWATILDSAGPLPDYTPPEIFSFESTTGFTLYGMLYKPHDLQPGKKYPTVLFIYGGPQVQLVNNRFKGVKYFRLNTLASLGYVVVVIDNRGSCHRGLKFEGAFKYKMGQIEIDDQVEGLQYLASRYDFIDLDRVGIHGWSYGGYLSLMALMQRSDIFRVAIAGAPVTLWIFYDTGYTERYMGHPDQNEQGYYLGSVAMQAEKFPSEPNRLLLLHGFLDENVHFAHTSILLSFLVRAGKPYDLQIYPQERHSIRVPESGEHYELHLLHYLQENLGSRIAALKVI
Chain of Dipeptidyl peptidase 4 (Homo sapiens, UniProt P27487) (P27487 whole entry): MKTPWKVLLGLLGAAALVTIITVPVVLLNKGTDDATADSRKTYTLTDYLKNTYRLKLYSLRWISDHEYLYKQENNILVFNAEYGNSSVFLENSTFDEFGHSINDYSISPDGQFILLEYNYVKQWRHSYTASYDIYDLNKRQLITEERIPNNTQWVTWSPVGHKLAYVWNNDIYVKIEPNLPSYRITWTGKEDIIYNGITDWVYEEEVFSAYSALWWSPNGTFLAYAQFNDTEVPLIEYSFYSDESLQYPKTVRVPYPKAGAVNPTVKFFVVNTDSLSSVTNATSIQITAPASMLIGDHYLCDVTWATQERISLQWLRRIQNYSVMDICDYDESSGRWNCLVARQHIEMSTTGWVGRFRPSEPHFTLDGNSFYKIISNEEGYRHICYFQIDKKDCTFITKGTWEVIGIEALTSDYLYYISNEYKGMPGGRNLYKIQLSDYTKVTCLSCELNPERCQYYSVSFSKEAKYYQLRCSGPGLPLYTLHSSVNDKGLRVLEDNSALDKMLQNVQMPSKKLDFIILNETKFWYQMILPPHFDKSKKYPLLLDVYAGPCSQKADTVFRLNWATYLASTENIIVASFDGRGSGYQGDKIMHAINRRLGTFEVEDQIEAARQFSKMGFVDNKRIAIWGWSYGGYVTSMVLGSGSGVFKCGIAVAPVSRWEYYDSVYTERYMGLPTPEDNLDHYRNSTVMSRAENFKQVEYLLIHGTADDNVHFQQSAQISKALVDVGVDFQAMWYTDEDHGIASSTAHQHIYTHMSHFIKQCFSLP
Chain of Xaa-Pro aminopeptidase 1 (Q9NQW7 whole entry): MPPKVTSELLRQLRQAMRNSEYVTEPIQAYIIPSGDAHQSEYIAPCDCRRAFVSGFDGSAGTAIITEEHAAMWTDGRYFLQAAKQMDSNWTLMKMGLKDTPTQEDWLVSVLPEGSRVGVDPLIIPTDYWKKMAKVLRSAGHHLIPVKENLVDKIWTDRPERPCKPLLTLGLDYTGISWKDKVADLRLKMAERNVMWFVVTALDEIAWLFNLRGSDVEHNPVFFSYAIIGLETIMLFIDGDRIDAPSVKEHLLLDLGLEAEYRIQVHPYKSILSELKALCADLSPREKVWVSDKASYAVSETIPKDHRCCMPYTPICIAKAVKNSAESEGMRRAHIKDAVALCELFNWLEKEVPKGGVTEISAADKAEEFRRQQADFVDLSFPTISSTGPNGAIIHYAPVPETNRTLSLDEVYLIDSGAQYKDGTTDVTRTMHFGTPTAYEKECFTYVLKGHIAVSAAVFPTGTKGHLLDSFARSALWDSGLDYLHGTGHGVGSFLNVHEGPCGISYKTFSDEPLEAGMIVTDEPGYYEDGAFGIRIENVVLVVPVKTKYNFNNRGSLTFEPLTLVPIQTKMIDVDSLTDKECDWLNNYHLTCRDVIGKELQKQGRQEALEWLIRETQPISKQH
Chain of Dipeptidyl peptidase 4 (Mus musculus, UniProt P28843) (P28843 whole entry): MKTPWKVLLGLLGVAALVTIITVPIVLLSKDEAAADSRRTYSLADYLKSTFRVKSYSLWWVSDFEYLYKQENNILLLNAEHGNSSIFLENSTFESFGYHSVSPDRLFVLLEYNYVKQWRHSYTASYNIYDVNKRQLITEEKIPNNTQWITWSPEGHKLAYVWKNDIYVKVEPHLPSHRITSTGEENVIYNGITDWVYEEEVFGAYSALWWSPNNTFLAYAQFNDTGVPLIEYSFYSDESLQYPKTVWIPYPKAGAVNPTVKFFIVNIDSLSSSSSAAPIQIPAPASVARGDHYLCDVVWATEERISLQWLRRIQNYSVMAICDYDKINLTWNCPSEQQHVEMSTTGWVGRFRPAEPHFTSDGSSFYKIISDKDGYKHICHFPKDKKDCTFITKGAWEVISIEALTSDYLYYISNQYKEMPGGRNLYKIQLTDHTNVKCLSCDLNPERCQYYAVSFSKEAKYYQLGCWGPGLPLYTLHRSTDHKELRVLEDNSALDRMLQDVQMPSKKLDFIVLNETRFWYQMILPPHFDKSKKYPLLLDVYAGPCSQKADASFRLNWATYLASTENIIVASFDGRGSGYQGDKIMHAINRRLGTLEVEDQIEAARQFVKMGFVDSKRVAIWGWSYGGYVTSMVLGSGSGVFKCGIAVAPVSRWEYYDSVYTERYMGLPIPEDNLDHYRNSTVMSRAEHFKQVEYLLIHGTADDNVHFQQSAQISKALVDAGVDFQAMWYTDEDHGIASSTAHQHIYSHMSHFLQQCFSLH

Row | Compound | IC50 [1] | IC50 [2] | IC50 [3] | IC50 [4] | clearance [5] | half-life [6] | bioavailability [7] | IC50 [8] | IC50 [9] | IC50 [10] | Cmax [11] | other results
1 | C[C@@H]1CN(C(=O)C[C@H](N)Cc2cc(F)c(F)cc2F)Cc2ccc(C(F)(F)F)n21.Cl | 0.014 µM | > 100 µM | 33 µM | 53 µM | 154 mL/min/kg | 1.9 h | 35% | > 10 µM | > 10 µM | > 10 µM |  | 
2 | C[C@@H]1c2nnc(C(F)(F)F)n2[C@H](C)CN1C(=O)C[C@H](N)Cc1cc(F)c(F)cc1F.Cl | 0.012 µM | > 100 µM | 70 µM | 52 µM | 85 mL/min/kg | 2.1 h | 45% | > 10 µM | > 10 µM | > 10 µM | 92 nM | 
3 | Cl.N[C@@H](CC(=O)N1CCn2c(nnc2C(F)(F)F)C1)Cc1cc(F)c(F)cc1F |  |  |  |  | 60 mL/min/kg | 1.7 h |  | > 10 µM | > 10 µM |  |  | F [12]: 76%
4 | C[C@@H]1c2nnc(C(F)(F)F)n2CCN1C(=O)C[C@H](N)Cc1cc(F)c(F)cc1F.Cl | 0.0043 µM | > 100 µM | 17 µM | > 100 µM | 54 mL/min/kg | 2.4 h | 57% | > 10 µM | > 10 µM | > 10 µM | 133 nM | clearance [13]: 7.8 mL/min/kg; clearance [14]: 29 mL/min/kg; half-life [15]: 8.8 h; half-life [16]: 6 h; Cmax [17]: 756 nM; Cmax [18]: 410 nM; bioavailability [19]: 91%; bioavailability [20]: 85%; Activity [21]: 34%; Activity [22]: 55%; concentration [23]: 190 nM; IC50 [24]: 0.011 µM
5 | Cl.N[C@@H](CC(=O)N1CCn2c(nnc2C(F)(F)F)[C@H]1Cc1ccc(F)cc1)Cc1cc(F)c(F)cc1F (mixture of isomers) | 0.00018 µM | 33 µM | 0.332 µM | 20 µM | 29 mL/min/kg | 1.5 h | 76% | > 10 µM | > 10 µM | > 10 µM | 360 nM | bioavailability [25]: 100%; bioavailability [26]: 6%
6 | CN(C)C(=O)CC1c2nnc(C(F)(F)F)n2CCN1C(=O)C[C@H](N)Cc1cc(F)c(F)cc1F.Cl (stereo in doubt; 41b) | 0.0028 µM | > 100 µM | 30 µM | > 100 µM | 87 mL/min/kg | 2.7 h | 9% | > 10 µM | > 10 µM | > 10 µM | 4 nM | 
7 | Cl.N[C@@H](CC(=O)N1CCn2c(nnc2C(F)(F)F)C1Cc1ccccc1F)Cc1cc(F)c(F)cc1F (stereo in doubt; 45b) | 0.00046 µM | 47 µM | 1.1 µM | 39 µM | 74 mL/min/kg | 1.4 h | 26% | > 10 µM | > 10 µM | > 10 µM | 64 nM | 
8 | N[C@@H](CC(=O)N1CCn2c(nnc2C(F)(F)F)C1C(O)c1ccc(F)cc1)Cc1cc(F)c(F)cc1F (stereo in doubt; 47a) | 0.43 µM | 48 µM | > 100 µM | > 100 µM |  |  |  | > 10 µM | > 10 µM | > 10 µM |  | 
9 | Cl.N[C@@H](CC(=O)N1CCn2c(nnc2C(F)(F)F)C1C(O)c1ccc(F)cc1)Cc1cc(F)c(F)cc1F (stereo in doubt; 47b) | 0.00032 µM | 36 µM | 0.326 µM | 89 µM | 63 mL/min/kg | 2.6 h | 8% | > 10 µM | > 10 µM | > 10 µM | 20 nM | 
10 | N[C@@H](CC(=O)N1CCn2c(nnc2C(F)(F)F)C1C(O)c1ccc(F)cc1)Cc1cc(F)c(F)cc1F (stereo in doubt; 47c) | 0.09 µM | > 100 µM | 40 µM | > 100 µM |  |  |  | > 10 µM | > 10 µM | > 10 µM |  | 
11 | N[C@@H](CC(=O)N1CCn2c(nnc2C(F)(F)F)C1C(O)c1ccc(F)cc1)Cc1cc(F)c(F)cc1F (stereo in doubt; 47d) | 0.0005 µM | 41 µM | 0.628 µM | > 100 µM |  |  |  | > 10 µM | > 10 µM | > 10 µM |  | 
12 | N[C@@H](CC(=O)N1CCn2c(nnc2C(F)(F)F)C1Cc1cc(C(F)(F)F)cc(C(F)(F)F)c1)Cc1cc(F)c(F)cc1F (stereo in doubt; 48a) | 0.587 µM | > 100 µM | > 100 µM | > 100 µM |  |  |  | > 10 µM | > 10 µM | > 10 µM |  | 
13 | Cl.N[C@@H](CC(=O)N1CCn2c(nnc2C(F)(F)F)C1Cc1cc(C(F)(F)F)cc(C(F)(F)F)c1)Cc1cc(F)c(F)cc1F (stereo in doubt; 48b) | 0.0063 µM | > 100 µM | > 100 µM | > 100 µM | 50 mL/min/kg | 4.1 h | 19% | > 10 µM | > 10 µM | > 10 µM | 42 nM | 
14 | N[C@@H](CC(=O)N1CCn2c(nnc2C(F)(F)F)C1Cc1ccccn1)Cc1cc(F)c(F)cc1F (stereo in doubt; 49a) | 0.132 µM | > 100 µM | > 100 µM | > 100 µM |  |  |  | > 10 µM | > 10 µM | > 10 µM |  | 
15 | Cl.N[C@@H](CC(=O)N1CCn2c(nnc2C(F)(F)F)C1Cc1ccccn1)Cc1cc(F)c(F)cc1F (stereo in doubt; 49b) | 0.0004 µM | > 100 µM | 5 µM | > 100 µM | 94 mL/min/kg | 1.9 h | 9% | > 10 µM | > 10 µM | > 10 µM | 16 nM | 
